Measured values taken from article PMC10543179 (iScience, 2023).
“And” between values parts separate entries of the source, which are not always exact repeats. Identical values can stand only once. Like-named read-outs stand apart in the source and are kept apart here. Marks after values point to notes of the source that are not given here. One block for each compound: values may come before it.

How the values were obtained:
[1] = 13C NMR lactate transport assay; format: biochemical; conditions: 1% mol carrier to lipid, 50 mM NaCl, 0.5 mM MnCl2
Procedure, shortened: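 POPC vesicles loaded with 13C-carboxyl-labelled sodium L-lactate (200 mM NaLac, 20 mM NaH2PO4, pH 7.2), then dialysed against 150 mM Na2SO4, 20 mM NaH2PO4, pH 7.2 to remove unencapsulated lactate. 13C NMR spectra were taken after the NaCl pulse with the test compound, then after MnCl2, which affects only extravesicular lactate signals.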

[2] = Solubility in DMSO-d6 when preparing NMR solutions; format: physicochemical; conditions: DMSO-d6, 25 °C, organic solvent or mixture
HeLa = assay: MTT cell viability assay; format: cell-based, Human; conditions: 24 h; for IC25 HeLa / IC75 HeLa: mean ± SD; for IC50: Homo sapiens, HeLa, read-out: IC50 HeLa
Procedure, shortened: (§1)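 Cells were seeded at 10^4/well and left overnight, then exposed 24 h to 0.8–100 µmol/L test compound, with DMSO as control. MTT (5 mg/mL) was added for 2 h at 37 °C; formazan was dissolved in DMSO and read at 570 nm. IC25/50/75 came from viability curves, triplicate wells, ≥3 independent experiments, mean ± SD. Media: HeLa and CAL27 DMEM/10% FBS; MCF7 DMEM/F12/10% FBS plus insulin; MCF10A DMEM/F12/5% horse serum plus insulin.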

MCF7 = assay: MTT cell viability assay; format: cell-based, Human; conditions: for IC25 MCF7 / IC75 MCF7: 24 h, mean ± SD; for IC50: Homo sapiens, MCF7, 24 h, read-out: IC50 MCF7
Procedure, shortened: as §1

MCF10A = assay: MTT cell viability assay; format: cell-based, Human; conditions: 24 h; for IC25 MCF10A / IC75 MCF10A: mean ± SD; for IC50: Homo sapiens, MCF-10A, read-out: IC50 MCF10A
Procedure, shortened: as §1

CAL27 = assay: MTT cell viability assay; format: cell-based, Human; conditions: for IC25 CAL27 / IC75 CAL27: 24 h, mean ± SD; for IC50: Homo sapiens, CAL-27, 24 h, read-out: IC50 CAL27
Procedure, shortened: as §1

HeLa cells [3] = assay: Combination therapy of 1 and CisPt; format: cell-based, Human
[4] = ISE chloride efflux assay, Cl−/NO3− exchange; format: biochemical; conditions: read-out: EC50 Cl^−/NO3^−; chloride efflux at 300 s, 0.5 mM POPC, pH 7.2
Procedure, shortened: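 POPC vesicles (200 nm) held 489 mM NaCl, 5 mM NaH2PO4, pH 7.2, and were dialysed into and dispersed in 489 mM NaNO3, 5 mM NaH2PO4, pH 7.2; final lipid 0.5 mM. Test compound in DMSO was added at t = 0, with DMSO as blank. Chloride release was followed by chloride-selective electrode for 300 s, then Triton-X lysis set 100% release. EC50 and Hill coefficient were derived.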

[5] = system: HeLa, MCF7, CAL27 and MCF10A cell lines; assay: MTT cell viability assay, summary among cell lines; format: cell-based; conditions: Homo sapiens, 24 h, read-out: IC50 values among different cell lines
Procedure, shortened: as §1

HeLa cells [6] = assay: Lactate transport experiments; format: cell-based, Human; conditions: for Extra- and intracellular lactate levels in the presence of Syro compared with Syro alone: 3.9 μM compound, Syro 10 μM 1 h pre-treatment, 60 and 120 min
Procedure, shortened: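 HeLa cells were seeded at 10^5 cells/mL and left overnight, then treated 60 and 120 min; test compounds were at 3.9 µM, with DMSO as control. Medium was kept for extracellular lactate. Cells were washed, permeabilised 5 min with 0.2 M HCl in PBS, and neutralised with 1 M Tris base. Extracts were mixed 1:1 with Lactate-Glo reagent, and luminescence was read after 1 h against a standard curve. Values were normalised to BCA protein after 2% SDS lysis.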

[7] = deprotonated form, calculated; cited from earlier work
[8] = read-out: EC50 Cl^−/HCO3^−; chloride efflux at 300 s, POPC vesicles; cited from earlier work
[9] = read-out: EC50 Cl^−/NO3^−; chloride efflux at 300 s, POPC vesicles; cited from earlier work

SMILES: COc1cc(-c2cn(-c3ccc(C(C)(C)C)cc3)nn2)[nH]c1/C=N/C1CCCC1.Cl [Compound 2, (E)-N-((5-(1-(4-(tert-butyl)phenyl)-1H-1,2,3-triazol-4-yl)-3-methoxy-1H-pyrrol-2-yl)methylene)cyclopentanaminium chloride]
IC25 HeLa (HeLa): 11.34 ± 0.38 µM
IC75 HeLa (HeLa): 13.77 ± 1.88 µM
IC50 (HeLa): 12.5 ± 0.98 µM
IC25 MCF7 (MCF7): 4.04 ± 1.37 µM
IC75 MCF7 (MCF7): 20.49 ± 3.88 µM
IC50 (MCF7): 9.06 ± 2.35 µM
IC25 MCF10A (MCF10A): 13.62 ± 1.64 µM
IC75 MCF10A (MCF10A): 25.65 ± 3.97 µM
IC50 (MCF10A): 18.7 ± 2.55 µM
IC25 CAL27 (CAL27): 9.25 ± 2.26 µM
IC75 CAL27 (CAL27): 12.35 ± 2.40 µM
IC50 (CAL27): 10.6 ± 2.06 µM
EC50 [4]: 0.016 ± 0.001 µM
IC50 [5]: 4.6 to 25.4 µM

SMILES: COc1cc(-c2cn(-c3ccc(C(C)(C)C)cc3)nn2)[nH]c1/C=N/CCO.Cl [Compound 3, (E)-N-((5-(1-(4-(tert-butyl)phenyl)-1H-1,2,3-triazol-4-yl)-3-methoxy-1H-pyrrol-2-yl)methylene)-2-hydroxyethan-1-aminium chloride]
IC25 HeLa (HeLa): 11.98 ± 0.40 µM
IC75 HeLa (HeLa): 15.29 ± 1.87 µM
IC50 (HeLa): 13.5 ± 1.05 µM
IC25 MCF7 (MCF7): 7.22 ± 0.85 µM
IC75 MCF7 (MCF7): 34.69 ± 3.11 µM
IC50 (MCF7): 15.8 ± 1.14 µM
IC25 MCF10A (MCF10A): 18.11 ± 3.23 µM
IC75 MCF10A (MCF10A): 35.95 ± 4.27 µM
IC50 (MCF10A): 25.4 ± 1.61 µM
IC25 CAL27 (CAL27): 14.62 ± 3.20 µM
IC75 CAL27 (CAL27): 20.88 ± 4.45 µM
IC50 (CAL27): 17.4 ± 3.31 µM
EC50 [4]: 8.34 ± 0.431 µM
IC50 [5]: 4.6 to 25.4 µM

SMILES: COc1cc(-c2cn(-c3ccc(Cl)cc3)nn2)[nH]c1/C=N/C1CCCCC1.Cl [Compound 6, (E)-N-((5-(1-(4-Chlorophenyl)-1H-1,2,3-triazol-4-yl)-3-methoxy-1H-pyrrol-2-yl)methylene)cyclohexanaminium chloride]
IC25 HeLa (HeLa): 6.09 ± 0.09 µM
IC75 HeLa (HeLa): 6.54 ± 0.02 µM
IC50 (HeLa): 6.31 ± 0.06 µM
IC25 MCF7 (MCF7): 9.05 ± 1.13 µM
IC75 MCF7 (MCF7): 14.53 ± 1.23 µM
IC50 (MCF7): 11.5 ± 1.19 µM
IC25 MCF10A (MCF10A): 3.49 ± 0.22 µM
IC75 MCF10A (MCF10A): 6.12 ± 1.56 µM
IC50 (MCF10A): 4.61 ± 0.15 µM
IC25 CAL27 (CAL27): 6.58 ± 2.98 µM
IC75 CAL27 (CAL27): 8.44 ± 2.59 µM
IC50 (CAL27): 7.41 ± 2.77 µM
LogP [7]: 4.22 ^c
EC50 [8]: 0.13 ± 0.007 µM
IC50 [5]: 4.6 to 25.4 µM
EC50 [9]: 0.0326 ± 0.0008 µM

SMILES: CCOC(=O)Oc1c(OC)cc(C(=O)O[C@@H]2C[C@@H]3CN4CCc5c([nH]c6cc(OC)ccc56)[C@H]4C[C@@H]3[C@H](C(=O)OC)[C@H]2OC)cc1OC [Syro, Syrosingopine, reference compound]
Intracellular lactate levels compared to DMSO (HeLa cells [6]; Syro alone 10 μM, 60 and 120 min (p < 0.0001)): significantly higher than DMSO

Further lines, with some results ahead:

solubility [2]: < 50 mM
IC50 (HeLa): 3.36 ± 0.19 µM
IC50 (MCF7): 5.58 ± 1.17 µM
EC50 [4]: 0.0037 ± 0.0004 µM
SMILES: COc1cc(-c2cn(-c3ccc(C(C)(C)C)cc3)nn2)[nH]c1/C=N/C12CC3CC(CC(C3)C1)C2.Cl [Compound 1, N-((E)-(5-(1-(4-(tert-butyl)phenyl)-1H-1,2,3-triazol-4-yl)-3-methoxy-1H-pyrrol-2-yl)methylene)adamantan-1-aminium chloride]
Lactate efflux from vesicles seen by 13C NMR after NaCl pulse and MnCl2 [1]: facilitates lactate efflux
IC25 HeLa (HeLa): 2.85 ± 0.16 µM
IC75 HeLa (HeLa): 3.9 µM and 3.95 ± 0.26 µM
IC25 MCF7 (MCF7): 4.00 ± 1.22 µM
IC75 MCF7 (MCF7): 7.91 ± 1.42 µM
IC25 MCF10A (MCF10A): 5.36 ± 1.09 µM
IC75 MCF10A (MCF10A): 11.22 ± 3.94 µM
IC50 (MCF10A): 7.66 ± 1.86 µM
IC25 CAL27 (CAL27): 2.68 ± 0.18 µM
IC75 CAL27 (CAL27): 4.00 ± 0.50 µM
IC50 (CAL27): 3.27 ± 0.27 µM
Effect of combination therapy with CisPt on cell viability (HeLa cells [3]; 1 at IC10, IC25, IC50, IC75 for 24 h, then CisPt 24 h, all doses of 1): higher compared with respective monotherapy of CisPt
Type of interaction with CisPt (Combination Index) (HeLa cells [3]; higher doses of both 1 and CisPt): moderate synergic effect
Type of interaction with CisPt (Combination Index) (HeLa cells [3]; majority of the dose combinations tested): additive effect
IC50 [5]: 3.3 to 7.7 µM

IC50 (HeLa): > 100 µM
IC50 (MCF7): > 100 µM
SMILES: COc1cc(-c2cn(CCO)nn2)[nH]c1/C=N/CCO.Cl [Compound 4, (E)-2-hydroxy-N-((5-(1-(2-hydroxyethyl)-1H-1,2,3-triazol-4-yl)-3-methoxy-1H-pyrrol-2-yl)methylene)ethan-1-aminium chloride]
Lactate efflux from vesicles seen by 13C NMR after NaCl pulse and MnCl2 [1]: no changes
IC25 HeLa (HeLa): >100 µM
IC75 HeLa (HeLa): >100 µM
IC25 MCF7 (MCF7): >100 µM
IC75 MCF7 (MCF7): >100 µM
IC25 MCF10A (MCF10A): 98.64 ± 0.94 µM
IC75 MCF10A (MCF10A): >100 µM
IC50 (MCF10A): > 100 µM
IC25 CAL27 (CAL27): 60.97 ± 5.40 µM
IC75 CAL27 (CAL27): >100 µM
IC50 (CAL27): 82.1 ± 2.88 µM
Extra- and intracellular lactate levels in the presence of Syro compared with Syro alone (HeLa cells [6]): no significant differences
IC50 [5]: > 82 µM

IC50 (HeLa): 85.6 ± 2.94 µM
IC50 (MCF7): > 100 µM
SMILES: COc1cc(-c2cn(CCO)nn2)[nH]c1/C=N/C12CC3CC(CC(C3)C1)C2.Cl [Compound 5, N-((E)-(5-(1-(2-Hydroxyethyl)-1H-1,2,3-triazol-4-yl)-3-methoxy-1H-pyrrol-2-yl)methylene)adamantan-1-aminium chloride]
IC25 HeLa (HeLa): 78.14 ± 3.00 µM
IC75 HeLa (HeLa): 93.73 ± 3.71 µM
IC25 MCF7 (MCF7): >100 µM
IC75 MCF7 (MCF7): >100 µM
IC25 MCF10A (MCF10A): 94.92 ± 5.23 µM
IC75 MCF10A (MCF10A): >100 µM
IC50 (MCF10A): > 100 µM
IC25 CAL27 (CAL27): 86.88 ± 6.79 µM
IC75 CAL27 (CAL27): >100 µM
IC50 (CAL27): 96 ± 4.79 µM
Extra- and intracellular lactate levels in the presence of Syro compared with Syro alone (HeLa cells [6]): no significant differences
IC50 [5]: > 82 µM
